Compound activity from PubChem BioAssay.
KDM4C inh – inhibitors of human demethylase GASC-1 KDM4C. 96,000 compounds, 0.15% hits. Q9H3R0. inhibition, % at 12.5 µM. GST-KDM4C 2-372, H3K9me3 peptide, LANCE TR-FRET;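 active = mean replicate inhibition above about 25%, with at least 55% of replicates also reaching it, limit read from the data, passing the limit was not always enough; inconclusive = only one of those two conditions met; inactive = neither condition met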
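Compound: one test concentration per compound; Material: GST-GASC-1 enzyme fragment 2-372; Amount: GASC-1 enzyme at 10 nM final in reaction; Also added: H3K9me3 peptide substrate, Fe(II), 2-oxoglutarate; Technique: LANCE TR-FRET; Times: 30 min demethylation and 1 h detection at room temperature.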
Pf Dd2 inh – P. falciparum Dd2 growth inhibition; activity change, % at 10 µM; SYBR Green, 72 h; hits give low values; 94,000 compounds, 2.3% hits; in the data active = activity change below about -80%; inconclusive = no clear call, values can overlap the other calls
IDH1 mut inh – inhibitors of human IDH1 R132H. IDH1 R132H reductase, diaphorase/resazurin fluorescence, 60 min. inhibition, % at 10 µM. 70,000 compounds, 0.18% hits. AID 624101; in the data active = inhibition above about 34%; inconclusive = no clear call, values can overlap the other calls; inactive = below about 11%;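 also: 0% = DMSO and 100% = no enzyme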
Target sequence (O75874 whole entry R132H): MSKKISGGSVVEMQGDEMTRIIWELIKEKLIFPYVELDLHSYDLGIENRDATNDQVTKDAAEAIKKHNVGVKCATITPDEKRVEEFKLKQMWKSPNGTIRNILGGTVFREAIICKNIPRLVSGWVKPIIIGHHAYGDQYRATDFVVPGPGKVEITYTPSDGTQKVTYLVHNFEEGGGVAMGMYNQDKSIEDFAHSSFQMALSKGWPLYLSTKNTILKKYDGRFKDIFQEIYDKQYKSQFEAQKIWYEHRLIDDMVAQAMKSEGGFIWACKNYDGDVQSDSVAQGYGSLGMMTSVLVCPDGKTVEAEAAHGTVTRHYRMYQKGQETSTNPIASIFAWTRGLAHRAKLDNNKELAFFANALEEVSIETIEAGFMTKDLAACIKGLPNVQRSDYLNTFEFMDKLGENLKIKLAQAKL
T cruzi growth-1 – T. cruzi proliferation inhibition; inhibition, % at 8.34 µM; 77,000 compounds, 5.9% hits; T. cruzi beta-gal in NIH3T3, GalScreen luminescence, 90 h;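 active = mean inhibition above about 93%, with at least 55% of replicates each passing it, limit read from the data, passing the limit was not always enough; inconclusive = only one of those two conditions holds; inactive = neither condition holds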
T cruzi growth-2 – Trypanosoma cruzi proliferation inhibition; shares compounds with T cruzi growth-1; T. cruzi beta-gal in NIH3T3, GalScreen luminescence, 90 h; inhibition, % at 8.35 µM; 5,600 compounds, 72% hits; AID 651739;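 active = mean replicate inhibition above about 95% and at least 55% of replicates individually reaching it, limit read from the data; inconclusive = only one of the two criteria is met; inactive = neither criterion is met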
T cruzi growth-3 – inhibitors of T. cruzi proliferation; shares compounds with T cruzi growth-1; T. cruzi beta-gal in NIH3T3, GalScreen luminescence, 90 h; inhibition, % at 2.09 µM; 5,600 compounds, 21% hits; AID 651740;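 active = mean inhibition above about 95%, with at least 55% of replicates also reaching it, limit read from the data; inconclusive = meets just one of the two conditions; inactive = meets neither condition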;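 also: plate controls were neutral control median for no effect and positive control median for full effect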
NIH3T3 tox – kills mouse NIH/3T3 fibroblasts | cytotoxicity (signal decrease), % at 8.35 µM | 5,600 compounds, 14% hits | AID 651742 | shares compounds with T cruzi growth-1 | NIH/3T3 viability, CellTiter-Glo ATP luminescence, 90 h;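 active = mean signal decrease across replicates above about 35% based on untreated-well scatter, with enough replicates individually passing, limit read from the data; inconclusive = no rule stated though some were filed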;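 also: 0% = median of neutral control wells and 100% = median of positive control wells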
3T3 cytotox 2 – NIH/3T3 (mouse) viability loss | shares compounds with T cruzi growth-1 | NIH/3T3 viability, CellTiter-Glo ATP luminescence, 90 h | inhibition, % at 24.9 µM | 5,600 compounds, 56% hits;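 active = mean loss of cell viability signal at or above a set limit, and enough replicates individually reaching it; inconclusive = meets only the mean limit or only the replicate share; inactive = meets neither condition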;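 also: 0% = median of neutral control wells and 100% = median of positive control wells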
Active calls of the source: *; ? = inconclusive; · = no result shown. Compounds with a hit are over-represented: about 5.8% of the library has one in this group of screens.

SMILES | KDM4C inh | Pf Dd2 inh | IDH1 mut inh | T cruzi growth-1 | T cruzi growth-2 | T cruzi growth-3 | NIH3T3 tox | 3T3 cytotox 2
C[C@@H]1CCCCO[C@H](CN(C)Cc2ccc(Cl)c(Cl)c2)[C@@H](C)CN([C@@H](C)CO)C(=O)c2cc(NC(=O)CCC(F)(F)F)ccc2O1 | 1 | -95* | 0 | 98* | ? | 114* | -15 | 106*
Cc1ccc(S(=O)(=O)N(C)C[C@@H]2Oc3cc(C#CC4CCCC4)ccc3S(=O)(=O)N([C@H](C)CO)C[C@@H]2C)cc1 | 0 | -29 | 0 | 125* | 89 | 103* | 7 | 4
CCCNC(=O)N1[C@H](C#N)[C@@H](c2ccc(C3=CCCCC3)cc2)[C@@H]1CO | -2 | -47 | · | 103* | 105* | 72 | 16 | -41
C[C@@H]1CN([C@H](C)CO)S(=O)(=O)c2ccc(-c3ccc(F)cc3)cc2O[C@@H]1CN(C)C(=O)Nc1ccccc1F | -2 | -27 | · | 110* | 110* | 50 | 28 | 37*
O=S(=O)(c1ccccc1)N1CCCCN2[C@H](CO)[C@H](c3ccc(C#CC4CCCC4)cc3)[C@@H]2C1 | 1 | -7 | · | 73 | · | · | · | ·
COCC#Cc1ccc([C@@H]2[C@@H](CO)N3CCCCN(C(=O)CN(C)C)C[C@@H]23)cc1 | -1 | 21 | · | 99* | 6 | -13 | -9 | -12
COCC(=O)N1CC[C@@H]2[C@H]1c1cc(-c3ccc(OC)cc3)ccc1N(C)[C@H]2CO | 4 | 20 | · | 32 | · | · | · | ·
COCC(=O)N1CC[C@@H]2[C@@H](CO)N(C)c3ccc(-c4cccc(F)c4)cc3[C@@H]21 | 2 | 18 | · | ? | 106* | 56 | 4 | 6
O=C(Nc1ccccc1)[C@@H]1[C@@H](CO)[C@@H]2Cn3c(cccc3=O)[C@H]1N2Cc1ccncc1 | 1 | 2 | · | 100* | ? | 13 | -1 | 4
C[C@@H]1CN([C@@H](C)CO)S(=O)(=O)c2ccc(C#Cc3ccccc3F)cc2O[C@@H]1CN(C)C(=O)Cc1cccnc1 | 4 | -48 | 9 | ? | 102* | 41 | 33 | 70*
C[C@H](CO)N1C[C@H](C)[C@H](CN(C)C(=O)Nc2ccc(C(F)(F)F)cc2)OCCCC[C@H](C)Oc2ccc(NC(=O)c3ccccc3)cc2C1=O | -1 | -82* | · | ? | 106* | 109* | 6 | 19
CC(C)CC#Cc1ccc2c(c1)O[C@@H](CN(C)C(=O)NC(C)C)[C@H](C)CN([C@H](C)CO)S2(=O)=O | -4 | -15 | 6 | 51 | · | · | · | ·
O=C(N/N=C/c1ccc(O)c(O)c1O)c1ccccc1O | · | · | -1 | · | · | · | · | ·
C[C@H](CO)N1C[C@H](C)[C@@H](CN(C)Cc2ccncc2)OCCCC[C@H](C)Oc2ccc(NS(=O)(=O)c3cccs3)cc2C1=O | 1 | 2 | 19 | 21 | · | · | · | ·
N#C[C@@H]1N[C@H](CO)[C@H]1c1ccc(-c2ccccc2F)cc1 | 1 | 35 | · | 102* | 53 | 33 | -3 | 17
Cc1ccc(S(=O)(=O)N(C)C[C@@H]2OCCCC[C@@H](C)Oc3ccc(NS(=O)(=O)c4ccc(Cl)cc4)cc3C(=O)N([C@@H](C)CO)C[C@@H]2C)cc1 | 0 | -57 | · | 110* | 100* | 113* | 10 | 46*
NC(=O)CCCc1c[nH]c2ccccc12 | · | · | 0 | · | · | · | · | ·
CC(C)NC(=O)Nc1cccc2c1O[C@H](CN(C)Cc1ccc(Oc3ccccc3)cc1)[C@@H](C)CN([C@H](C)CO)C2=O | 6 | -32 | -2 | 103* | 102* | 62 | -26 | 103*
COc1ccccc1C#Cc1ccc([C@@H]2[C@H](C#N)N(C(=O)C3CCCC3)[C@H]2CO)cc1 | -5 | -79 | · | · | · | · | · | ·
N#C[C@H]1[C@H](c2ccc(C3=CCCCC3)cc2)[C@H](CO)N1C(=O)NC1CCCC1 | -1 | -37 | · | · | · | · | · | ·
C[C@@H]1CN([C@H](C)CO)S(=O)(=O)c2ccc(C3=CCCC3)cc2O[C@H]1CN(C)C(=O)C1CCC1 | 3 | -43 | 5 | 111* | 71 | 20 | 20 | 24*
C[C@H]1CN([C@@H](C)CO)S(=O)(=O)c2ccc(-c3ccccc3F)cc2O[C@H]1CN(C)Cc1ccncc1 | 4 | 14 | -1 | 107* | 99* | 92 | 32 | 56*
CCC(=O)Nc1nonc1-c1nc2ccccc2n1Cc1cc(OC)ccc1C | · | · | 0 | · | · | · | · | ·
O=C(O)CCCCCC(=O)N/N=C/c1cccnc1Br | · | · | 0 | · | · | · | · | ·
CCOC(=O)c1c(NC(=O)CC2NCCNC2=O)sc2c1CCCC2 (stereo not given) | · | · | 1 | · | · | · | · | ·
SMILES | KDM4C inh | Pf Dd2 inh | IDH1 mut inh | T cruzi growth-1 | T cruzi growth-2 | T cruzi growth-3 | NIH3T3 tox | 3T3 cytotox 2
COc1ccc2c3c([nH]c2c1)[C@H](CO)N(Cc1ccccc1F)CC31CN(C)C1 | 0 | -53 | · | · | · | · | · | ·
Cc1ccc(S(=O)(=O)N(C)C[C@H]2OCCCC[C@@H](C)Oc3ccc(NS(=O)(=O)c4ccc(F)cc4)cc3C(=O)N([C@H](C)CO)C[C@H]2C)cc1 | -1 | -76 | -1 | 109* | 103* | ? | -19 | -30
COc1ccc(NC(=O)Nc2ccc3c(c2)C(=O)N([C@H](C)CO)C[C@H](C)[C@H](CN(C)Cc2ccccc2)OCCCC[C@H](C)O3)cc1 | -1 | 19 | · | 92 | · | · | · | ·
CS(=O)(=O)N1[C@@H](C#N)[C@H](c2ccc(C#CC3CC3)cc2)[C@@H]1CO | -5 | -28 | · | 66 | · | · | · | ·
OC[C@@H]1[C@H](c2ccc(C3=CCCC3)cc2)[C@H]2CN(CCC(F)(F)F)CCCCN12 | · | -77 | · | 103* | 100* | 58 | 15 | 103*
Cc1cc(Cl)ccc1NC(=O)CN(C)S(=O)(=O)c1ccc(F)cc1 | · | · | 0 | · | · | · | · | ·
C[C@H]1CCCCO[C@H](CN(C)C(=O)c2ccncc2)[C@@H](C)CN([C@@H](C)CO)C(=O)c2cc(NC(=O)c3ccccc3)ccc2O1 | 0 | -7 | · | 100* | 51 | 11 | -4 | -8
CCCNC(=O)N1CCC2(CC1)CN(Cc1cccc(F)c1)[C@@H](CO)c1[nH]c3cc(OC)ccc3c12 | 1 | -79 | · | · | · | · | · | ·
N#Cc1cccc(-c2ccc3c(c2)[C@H]2[C@H](CCN2Cc2ccc4c(c2)OCO4)[C@H](CO)N3)c1 | 0 | -71 | · | 46 | · | · | · | ·
C[C@@H]1CN([C@@H](C)CO)C(=O)c2cccc(NC(=O)Nc3ccc(C(F)(F)F)cc3)c2O[C@@H]1CN(C)Cc1ccc(Oc2ccccc2)cc1 | · | -72 | · | 124* | 87 | 111* | 60* | 105*
